# Assay results gathered from unrelated publications.
# Lines come from different studies, so protocols differ.
# Target: Acetylcholinesterase (ACHE, Homo sapiens, UniProt P22303)
# Effect on: enzyme activity
# Mode: inhibitor
Structure (SMILES),test,IC50 [nM]
COc1cc(-c2nc3ccccc3s2)cc2c1OCC(=O)N2CC(=O)N[C@@H](Cc1ccccc1)C(=O)O,Ellman,> 247000
O=c1cc(CSc2ccc(N=Cc3ccc([N+](=O)[O-])cc3)cc2)occ1O,Ellman,8380
CC(C)c1cc2c(c(O)c1O)[C@@]1(C(=O)O)CCCC(C)(C)[C@@H]1CC2,,0.78
COc1cc(-c2nc3ccccc3s2)cc2c1OCC(=O)N2CC(=O)N[C@@H](C)C(=O)O,Ellman,> 290000
CCc1cccc(C)c1NC(=O)CSc1nnc(COc2ccc3ccccc3c2)n1-c1ccccc1,Ellman,1420
O=c1cc(CSc2ccc(N=Cc3ccc(Cl)cc3)cc2)occ1O,Ellman,1330
COc1cc(-c2nc3ccccc3s2)cc(NC(C)=O)c1OCC(=O)N[C@@H](C)C(=O)O,Ellman,> 289000
O=C(CSc1nnc(COc2ccc3ccccc3c2)n1-c1ccccc1)Nc1ccccc1,Ellman,1870
COc1cc(-c2nc3ccccc3s2)cc2c1OCC(=O)N2CC(=O)N[C@@H](CC(C)C)C(=O)O,Ellman,> 265000
Cc1cccc(C)c1NC(=O)CSc1nnc(COc2ccc3ccccc3c2)n1-c1ccccc1,Ellman,1010
O=c1cc(CSc2ccc(N=Cc3ccc(O)cc3)cc2)occ1O,Ellman,5060
Cc1cc(C)cc(NC(=O)CSc2nnc(COc3ccc4ccccc4c3)n2-c2ccccc2)c1,Ellman,1120
O=c1cc(CSc2ccc(N=Cc3cccc(Cl)c3)cc2)occ1O,Ellman,13200
CC(C)c1cc2c(c(O)c1O)[C@@]13CCCC(C)(C)[C@@H]1[C@H](OC3=O)[C@H]2O,,0.734
CC[C@@H](C)[C@H](NC(=O)CN1C(=O)COc2c(OC)cc(-c3nc4ccccc4s3)cc21)C(=O)O,Ellman,> 265000
O=c1cc(CSc2ccc(N=Cc3ccccc3F)cc2)occ1O,Ellman,4100
